Values belong to the compound of their own block, whether it stands above or below them.
How the values were obtained:
[1] = Plasma protein binding in mouse assessed as bound fraction at 2 uM measured after 120 mins by equilibrium dialysis method; type: ADME, cell-free; details: read-out: PPB (converted)
[2] = Activation of Mitofusin in MFN2 deficient mouse MEF cells assessed as mitochondria elongation
[3] = Plasma protein binding in human assessed as bound fraction at 2 uM incubated for 120 mins by equilibrium dialysis method; type: ADME, cell-free; details: read-out: PPB (converted)
[4] = Volume of distribution at steady state in CD-1 mouse at 10 mg/kg, iv administered as single dose by HPLC analysis; type: ADME, organism-based; details: in vivo, read-out: Vdss
How it was run: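 Single 10 mg/kg IV dose of enantiomeric mixture in 10%DMSO/90%(30%HP-b-CD) to 7-9 week male CD-1 mice; plasma collected over time, proteins precipitated with ACN containing warfarin internal standard, analysed by HPLC; non-compartmental analysis; mean ± SEM, 3 mice per condition.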

[5] = MRT (0 to infinity) in overnight fasted CD-1 mouse total plasma at 50 mg/kg, po by HPLC analysis; type: ADME, organism-based
How it was run: (§1)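 Overnight-fasted 7-9 week male CD-1 mice, food returned 4 h post-dose, given 50 mg/kg by oral gavage (5 mg/mL in 30% SBE-β-CD); plasma and brain (homogenized in MeOH/15 mM PBS) quenched with ACN internal-standard mix, HPLC; free levels calculated from mouse plasma and brain protein binding; mean ± SEM, 3 mice per time point.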

[6] = Tmax in non-fasted CD-1 mouse right sciatic nerve at 50 mg/kg, po by HPLC analysis; type: ADME, organism-based
How it was run: (§2)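 Oral gavage 50 mg/kg (5 mg/mL in 10%DMSO/90%(30%HP-b-CD)) to non-fasted 7-9 week male CD-1 mice; brain, spinal cord and sciatic nerve homogenized in water, diluted in control mouse plasma, ACN precipitation with warfarin internal standard, HPLC; non-compartmental time-concentration analysis; 3 mice per condition.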

[7] = Tmax in non-fasted CD-1 mouse brain at 50 mg/kg, po by HPLC analysis; type: ADME, organism-based; how it was run: as §2
[8] = Tmax in non-fasted CD-1 mouse spinal cord at 50 mg/kg, po by HPLC analysis; type: ADME, organism-based; how it was run: as §2
[9] = Tmax in non-fasted CD-1 mouse left sciatic nerve at 50 mg/kg, po by HPLC analysis; type: ADME, organism-based; how it was run: as §2
[10] = MRT (0 to infinity) in overnight fasted CD-1 mouse total brain at 50 mg/kg, po by HPLC analysis; type: ADME, organism-based; how it was run: as §1

fraction unbound at 2 h, 2 µM [1]: 0.012 | EC50 [2]: 15.3 nM | fraction unbound at 2 h, 2 µM [3]: 0.0075
Structure (SMILES): O=C(N[C@H]1CC[C@H](O)CC1)C1CCC(CCCc2ccccc2)C1 (some centres not stated)

Vd [4]: 0.6 L/kg
Structure (SMILES): O=C(N[C@H]1CC[C@H](O)CC1)C1CC1CCCc1ccccc1 (some centres not stated)

MRT inf [5]: 1.92 h | Tmax [6]: 30 min | Tmax [7]: 30 min | Tmax [8]: 30 min | Tmax [9]: 30 min | MRT inf [10]: 1.98 h
Structure (SMILES): O=C(N[C@H]1CC[C@H](O)CC1)[C@@H]1C[C@H]1CCCc1ccccc1

MRT inf [5]: 1.01 h | MRT inf [10]: 0.959 h
Structure (SMILES): O=C(CCCCCc1ccccc1)N[C@H]1CC[C@H](O)CC1
